The species entered for test [1] is Mus musculus. Put plainly: Compound was evaluated for hallucinogenic activity in mice; Inactive. The class given is functional, organism-based. In outline:
(§1)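 Male albino Swiss-Webster derived mice, 25–40 g, group housed at 22–24 °C, 12–12 h light-dark cycle. HCl salt given ip in saline (0.1 mL/10 g body weight). Mice observed in groups of three, continuously for 30 min; total hindleg scratches of the back of the ear counted, with the hindleg then returned to the floor. Saline control included.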

For test [2], the system named is Mus musculus. Put plainly: Evaluated for ear-scratch response (hallucinogen like activity) in mice at a dose of 4.00 mg/Kg. The test is classed as functional. The gist of the method: as §1
Test [3] deals with Mus musculus. Put plainly: Evaluated for ear-scratch response (hallucinogen like activity) in mice at a dose of 1.00 mg/Kg. The test is classed as functional. The gist of the method:
as §1

Test [4] concerns Mus musculus. Nature of the test: Evaluated for ear-scratch response (hallucinogen like activity) in mice at a dose of 2.00 mg/Kg. The class given is functional. In outline: as §1
The subject of test [5] is Mus musculus. Put plainly: Evaluated for ear-scratch response (hallucinogen like activity) in mice at a dose of 5.00 mg/Kg. The class given is functional. In outline: as §1
Test [6] has as its system Mus musculus. Nature of the test: Evaluated for ear-scratch response (hallucinogen like activity) in mice at a dose of 10.00 mg/Kg. The class given is functional. The gist of the method:
as §1

Test [7] deals with Mus musculus. Put plainly: Evaluated for ear-scratch response (hallucinogen like activity) in mice at a dose of 20.00 mg/Kg. The test is classed as functional. In outline: as §1
For test [8], the system named is Mus musculus. Nature of the test: Evaluated for ear-scratch response (hallucinogen like activity) in mice at a dose of 1.25 mg/Kg. The test is classed as functional. In outline: as §1
In test [9] the test system is Mus musculus. Nature of the test: Evaluated for ear-scratch response (hallucinogen like activity) in mice at a dose of 2.5 mg/Kg. The class given is functional. The gist of the method:
as §1

Test [10] relates to Mus musculus. Put plainly: Evaluated for ear-scratch response (hallucinogen like activity) in mice at a dose of 10.0 mg/Kg. The test is classed as functional. In outline: as §1
Test [11] relates to Mus musculus. Nature of the test: Evaluated for ear-scratch response (hallucinogen like activity) in mice at a dose of 20.0 mg/Kg. The class given is functional. In outline:
as §1

Active and inactive are the calls of the source. The calls are words filed in the database; no cut-off is given here.

As for `CC[C@@H](N)Cc1cc(OC)c(C)cc1OC`, in the test listed under Mus musculus [1], the Halucinogenic activity result is “inactive”.

As to `COc1cc(C[C@@H](C)N)c(OC)cc1C`, the figures for the No. of scratches in the test with Mus musculus [2], in the test with Mus musculus [3] and with Mus musculus [4] were 79, 52.4 and 109.2, respectively.

Consider `COc1cc(C2CC2N)c(OC)cc1C` (configuration not stated), for which the No. of scratches in the test on Mus musculus [5] is recorded as 39.5; with Mus musculus [6] it was 56.2; with Mus musculus [7] it was 64.2.

As to `COc1cc([C@@H]2[C@@H](C)[C@H]2N)c(OC)cc1C` (stereo in doubt; 4a), the No. of scratches in the test on Mus musculus [5] was 17.3; in the test on Mus musculus [8] it was 11.5; with Mus musculus [9], 10.8; in the test on Mus musculus [10], 12.8; in the test with Mus musculus [11] it was 2.5.

(Values after ChEMBL document CHEMBL1122052, “Isomeric cyclopropyl ring-methylated homologues of trans-2-(2,5-dimethoxy-4-methylphenyl)cyclopropylamine, an hallucinogen analogue” (1982).)
